Data as given in ChEMBL document CHEMBL1764970, “New glucocerebrosidase inhibitors by exploration of chemical diversity of N-substituted aminocyclitols using click chemistry and in situ screening” (J Med Chem, 2011).
The source made the active and inactive calls. No cut-off for these calls is given here.

Assays:
[1] = target: T1, Lysosomal acid glucosylceramidase (Homo sapiens, UniProt P04062); assay: Inhibition of recombinant glucocerebrosidase in McIlvaine buffer at pH 5.2 after 10 mins by fluorometric analysis
T1 sequence (P04062 whole entry): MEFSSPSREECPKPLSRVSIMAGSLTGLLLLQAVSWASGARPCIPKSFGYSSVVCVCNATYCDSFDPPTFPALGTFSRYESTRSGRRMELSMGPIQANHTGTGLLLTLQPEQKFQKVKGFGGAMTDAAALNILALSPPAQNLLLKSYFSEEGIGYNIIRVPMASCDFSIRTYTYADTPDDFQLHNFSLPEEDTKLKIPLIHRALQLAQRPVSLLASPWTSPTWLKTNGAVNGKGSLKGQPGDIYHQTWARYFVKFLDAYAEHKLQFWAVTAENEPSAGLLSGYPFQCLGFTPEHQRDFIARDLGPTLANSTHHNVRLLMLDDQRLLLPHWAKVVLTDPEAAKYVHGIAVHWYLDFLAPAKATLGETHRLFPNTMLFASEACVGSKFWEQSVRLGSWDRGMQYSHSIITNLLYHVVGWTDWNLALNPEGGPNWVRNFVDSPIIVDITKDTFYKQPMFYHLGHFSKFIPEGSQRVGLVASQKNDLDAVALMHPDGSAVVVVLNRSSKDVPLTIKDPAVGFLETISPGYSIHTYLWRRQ
Outline: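 Imiglucerase in McIlvaine buffer pH 5.2 containing 0.2% (w/v) sodium taurocholate and 0.1% (v/v) Triton X-100. Enzyme pre-incubated 30 min at 37 °C with inhibitor. Then 4 mM 4-methylumbelliferyl β-D-glucopyranoside (substrate solution), 10 min at 37 °C. Stop with 100 mM glycine/NaOH pH 10.6, fluorescence ex 355/em 460 nm. IC50 from % activity vs log[I], at least five concentrations.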

[2] = target: Probable alpha-glucosidase Os06g0675700 (Oryza sativa Japonica Group, UniProt Q653V7); assay: Inhibition of rice alpha-glucosidase
Sequence of Probable alpha-glucosidase Os06g0675700 (Q653V7 whole entry): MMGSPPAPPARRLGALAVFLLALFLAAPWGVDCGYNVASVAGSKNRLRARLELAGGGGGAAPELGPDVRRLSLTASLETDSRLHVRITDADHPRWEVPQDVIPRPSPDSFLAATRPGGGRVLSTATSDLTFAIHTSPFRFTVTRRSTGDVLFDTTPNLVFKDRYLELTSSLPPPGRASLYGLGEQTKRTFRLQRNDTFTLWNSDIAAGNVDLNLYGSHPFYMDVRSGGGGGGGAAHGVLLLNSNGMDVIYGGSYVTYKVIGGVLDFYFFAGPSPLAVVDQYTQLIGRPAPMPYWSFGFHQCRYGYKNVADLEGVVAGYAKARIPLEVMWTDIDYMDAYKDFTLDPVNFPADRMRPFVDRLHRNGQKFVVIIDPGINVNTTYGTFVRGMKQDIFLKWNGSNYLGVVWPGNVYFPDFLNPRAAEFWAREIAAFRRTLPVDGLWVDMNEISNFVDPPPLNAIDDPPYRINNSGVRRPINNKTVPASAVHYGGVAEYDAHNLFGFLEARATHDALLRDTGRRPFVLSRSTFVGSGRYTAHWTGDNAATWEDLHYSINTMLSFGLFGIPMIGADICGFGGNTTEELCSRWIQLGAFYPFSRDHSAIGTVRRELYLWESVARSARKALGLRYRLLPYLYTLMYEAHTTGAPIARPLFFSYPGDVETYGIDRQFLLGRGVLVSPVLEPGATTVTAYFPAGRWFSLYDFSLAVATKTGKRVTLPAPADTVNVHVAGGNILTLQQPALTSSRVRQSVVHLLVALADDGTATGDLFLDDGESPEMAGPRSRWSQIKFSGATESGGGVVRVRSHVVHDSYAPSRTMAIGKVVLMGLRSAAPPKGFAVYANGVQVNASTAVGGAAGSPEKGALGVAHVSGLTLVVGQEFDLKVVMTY

Beta-galactosidase = target: T2, Beta-galactosidase (Bos taurus, UniProt Q58D55); assay: Inhibition of bovine liver beta-galactosidase
T2 sequence (Q58D55 whole entry): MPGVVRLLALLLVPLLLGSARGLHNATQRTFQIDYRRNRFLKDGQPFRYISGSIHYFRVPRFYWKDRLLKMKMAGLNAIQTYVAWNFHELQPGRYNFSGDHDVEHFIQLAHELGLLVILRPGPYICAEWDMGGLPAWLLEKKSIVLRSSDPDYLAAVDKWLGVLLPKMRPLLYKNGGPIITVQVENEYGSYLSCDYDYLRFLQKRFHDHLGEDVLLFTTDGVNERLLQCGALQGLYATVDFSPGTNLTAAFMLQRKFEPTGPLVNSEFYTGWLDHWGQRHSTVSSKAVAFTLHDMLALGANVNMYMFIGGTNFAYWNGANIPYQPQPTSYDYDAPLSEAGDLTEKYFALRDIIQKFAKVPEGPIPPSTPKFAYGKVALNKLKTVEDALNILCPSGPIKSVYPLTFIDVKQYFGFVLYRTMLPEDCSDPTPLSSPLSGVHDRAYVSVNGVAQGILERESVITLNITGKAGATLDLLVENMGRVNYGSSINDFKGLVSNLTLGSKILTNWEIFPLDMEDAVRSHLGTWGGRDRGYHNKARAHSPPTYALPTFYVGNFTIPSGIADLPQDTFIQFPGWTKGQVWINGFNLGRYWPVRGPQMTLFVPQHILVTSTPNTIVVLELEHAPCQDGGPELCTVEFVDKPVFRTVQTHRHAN

[3] = Cytotoxicity against human wild type fibroblasts at up to 300 uM after 24 hrs by MTT assay; assay type: cell-based; conditions: fibroblast
[4] = target: Oligo-1,6-glucosidase IMA1 (Saccharomyces cerevisiae S288c, UniProt P53051); assay: Inhibition of yeast alpha-glucosidase
Sequence of Oligo-1,6-glucosidase IMA1 (P53051 whole entry): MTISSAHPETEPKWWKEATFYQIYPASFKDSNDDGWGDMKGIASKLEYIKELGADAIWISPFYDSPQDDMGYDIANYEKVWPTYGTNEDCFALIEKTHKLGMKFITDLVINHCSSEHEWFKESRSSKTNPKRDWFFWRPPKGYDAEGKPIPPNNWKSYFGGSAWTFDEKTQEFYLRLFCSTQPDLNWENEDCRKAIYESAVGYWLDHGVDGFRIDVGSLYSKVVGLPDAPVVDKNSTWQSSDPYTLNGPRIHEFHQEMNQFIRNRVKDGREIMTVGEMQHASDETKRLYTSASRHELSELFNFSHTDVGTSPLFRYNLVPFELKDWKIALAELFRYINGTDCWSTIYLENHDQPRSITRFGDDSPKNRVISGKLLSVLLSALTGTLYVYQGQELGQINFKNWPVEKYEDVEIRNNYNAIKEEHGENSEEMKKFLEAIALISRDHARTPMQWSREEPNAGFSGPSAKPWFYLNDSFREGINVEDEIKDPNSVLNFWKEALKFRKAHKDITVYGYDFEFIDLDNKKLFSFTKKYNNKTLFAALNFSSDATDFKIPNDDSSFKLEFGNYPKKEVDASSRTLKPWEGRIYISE

Alpha-galactosidase = Alpha-galactosidase (Coffea arabica, UniProt Q42656); assay: Inhibition of alpha-galactosidase from coffee beans
Sequence of Alpha-galactosidase (Q42656 whole entry): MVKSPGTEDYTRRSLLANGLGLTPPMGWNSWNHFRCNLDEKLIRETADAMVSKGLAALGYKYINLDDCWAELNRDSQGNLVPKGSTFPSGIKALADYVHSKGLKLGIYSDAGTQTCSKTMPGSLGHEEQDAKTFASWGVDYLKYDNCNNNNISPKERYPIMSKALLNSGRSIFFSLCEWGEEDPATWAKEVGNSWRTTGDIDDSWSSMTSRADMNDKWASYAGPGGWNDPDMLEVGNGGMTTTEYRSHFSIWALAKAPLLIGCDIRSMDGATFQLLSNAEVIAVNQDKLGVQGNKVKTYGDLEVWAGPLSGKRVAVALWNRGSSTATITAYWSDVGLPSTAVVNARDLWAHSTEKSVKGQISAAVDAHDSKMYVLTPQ

[5] = target: T3, Lysosomal acid glucosylceramidase (Homo sapiens) (UniProt P04062); assay: Enzyme stabilization ratio of recombinant glucocerebrosidase activity at 48 degC to at 37 degC at 100 uM after 60 mins
T3 sequence (whole entry): T1 sequence (P04062 whole entry)

[6] = target: T1, Lysosomal acid glucosylceramidase; assay: Competitive inhibition of recombinant glucocerebrosidase
[7] = target: T4, Ceramide glucosyltransferase (Homo sapiens) (UniProt Q16739); assay: Inhibition of glucosylceramide synthase in human A549 cells at 250 uM after 35 mins by fluorometric analysis; assay type: cell-based
T4 sequence (whole entry): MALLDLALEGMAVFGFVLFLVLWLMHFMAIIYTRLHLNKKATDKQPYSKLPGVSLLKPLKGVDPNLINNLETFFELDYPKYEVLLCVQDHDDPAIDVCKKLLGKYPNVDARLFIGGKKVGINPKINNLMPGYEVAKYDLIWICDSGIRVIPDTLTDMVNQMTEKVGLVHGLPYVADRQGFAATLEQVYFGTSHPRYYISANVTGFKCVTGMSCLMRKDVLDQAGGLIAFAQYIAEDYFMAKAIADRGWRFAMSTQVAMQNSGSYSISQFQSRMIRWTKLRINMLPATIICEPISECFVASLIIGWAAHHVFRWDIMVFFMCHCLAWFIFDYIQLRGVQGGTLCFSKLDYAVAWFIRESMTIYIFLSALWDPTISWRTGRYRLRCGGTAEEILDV

[8] = target: T1, Lysosomal acid glucosylceramidase; assay: Inhibition of recombinant glucocerebrosidase in McIlvaine buffer at pH 7.4 after 10 mins by fluorometric analysis
[9] = target: T3, Lysosomal acid glucosylceramidase (Homo sapiens); assay: Inhibition of glucocerebrosidase in human intact fibroblasts at 50 uM after 24 hrs by fluorometric analysis
Outline: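 Fibroblasts grown in MEM with 15% inactivated FCS, 37 °C, 5% CO2, passages 14–30. Plated in DMEM with aminocyclitol (50 μM final, from DMSO) for 24 h, washed with PBS. GCase assayed with 1 h incubation at 37 °C, stopped with 100 mM glycine-NaOH pH 10.6, fluorescence 355/460 nm. Untreated and treated cells in quadruplicate.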

[10] = target: T3, Lysosomal acid glucosylceramidase (Homo sapiens); assay: Thermal stabilization of recombinant glucocerebrosidase assessed as enzyme activity at 150 uM at 48 degC after 60 mins
Outline: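 GCase (2 mg/mL) heated at 48 °C, pH 7.4, with water (control) or compound at 10–150 μM final, for 20, 40 or 60 min. Then acetate-phosphate pH 5.0 and 4 mM 4-methylumbelliferyl β-D-glucoside in McIlvaine pH 5.2 added, 10 min at 37 °C. Stopped with glycine pH 10.6, 4-methylumbelliferone measured. Activity relative to identical assay at 37 °C. SR = relative activity with vs without inhibitor.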

| SMILES | IC50 [1] | IC50 [2] | IC50 (Beta-galactosidase) | Activity [3] | IC50 [4] | IC50 (Alpha-galactosidase) | further results |
| --- | --- | --- | --- | --- | --- | --- | --- |
| CN1CCN(Cc2cccc(Cn3cc(CN[C@H]4[C@H](O)[C@@H](O)[C@H](O)[C@@H](O)[C@@H]4O)nn3)c2)CC1 | 66.5 µM | – | – | – | – | – | – |
| CCCCCCCCCN1C[C@H](O)[C@@H](O)[C@H](O)[C@H]1CO | – | > 100 µM | > 100 µM | Non-toxic | > 100 µM | > 100 µM | – |
| COCCCOCCCOCCCn1cc(CN[C@H]2[C@H](O)[C@@H](O)[C@H](O)[C@@H](O)[C@@H]2O)nn1 | 453 µM | – | – | – | – | – | – |
| CCCCCCCCCCN[C@H]1[C@H](O)[C@@H](O)[C@H](O)[C@@H](O)[C@@H]1O | – | > 100 µM | > 100 µM | Non-toxic | > 100 µM | > 100 µM | Ratio [5]: 4.9 |
| O[C@@H]1[C@@H](O)[C@H](O)[C@@H](NCc2cn(Cc3ccc(CN4CCCCC4)cc3)nn2)[C@H](O)[C@H]1O | 30.9 µM | – | – | – | – | – | – |
| O[C@@H]1[C@@H](O)[C@H](O)[C@@H](NCc2cn(Cc3cc4nsnc4cc3Cl)nn2)[C@H](O)[C@H]1O | 17.3 µM | – | – | – | – | – | – |
| COCCCOCCCn1cc(CN[C@H]2[C@H](O)[C@@H](O)[C@H](O)[C@@H](O)[C@@H]2O)nn1 | 466 µM | – | – | – | – | – | – |
| O[C@@H]1[C@@H](O)[C@H](O)[C@@H](NCc2cn(Cc3cc(OCc4ccccc4)cc(OCc4ccccc4)c3)nn2)[C@H](O)[C@H]1O | 0.05 µM | > 100 µM | > 100 µM | Non-toxic | > 100 µM | > 100 µM | Ki [6]: 0.05 µM; Ratio [5]: 31.2; inhibition [7]: 9%; IC50 [8]: 0.06 µM; inhibition [9]: 93% |
| CCCCCCCCn1cc(CN[C@H]2[C@H](O)[C@@H](O)[C@H](O)[C@@H](O)[C@@H]2O)nn1 | 2.25 µM | > 100 µM | > 100 µM | Non-toxic | > 100 µM | > 100 µM | – |
| O[C@@H]1[C@@H](O)[C@H](O)[C@@H](NCc2cn(CCCCC3CCCCC3)nn2)[C@H](O)[C@H]1O | 1.5 µM | > 100 µM | > 100 µM | Non-toxic | > 100 µM | > 100 µM | Ki [6]: 0.29 µM; Ratio [5]: 7.5; inhibition [7]: 8%; IC50 [8]: 0.3 µM; inhibition [9]: 30% |
| CC(C)(CO)Cn1cc(CN[C@H]2[C@H](O)[C@@H](O)[C@H](O)[C@@H](O)[C@@H]2O)nn1 | 134 µM | – | – | – | – | – | – |
| CCCCOCCCOCCCn1cc(CN[C@H]2[C@H](O)[C@@H](O)[C@H](O)[C@@H](O)[C@@H]2O)nn1 | 181 µM | – | – | – | – | – | – |
| CCCCCCCCCCn1cc(CN[C@H]2[C@H](O)[C@@H](O)[C@H](O)[C@@H](O)[C@@H]2O)nn1 | 0.15 µM | > 100 µM | > 100 µM | Non-toxic | > 100 µM | > 100 µM | – |
| CCCCc1ncc(Cn2cc(CN[C@H]3[C@H](O)[C@@H](O)[C@H](O)[C@@H](O)[C@@H]3O)nn2)[nH]1 | 237 µM | – | – | – | – | – | – |
| O[C@@H]1[C@@H](O)[C@H](O)[C@@H](NCc2cn(Cc3cccc(I)c3)nn2)[C@H](O)[C@H]1O | 10.3 µM | – | – | – | – | – | – |
| O[C@@H]1[C@@H](O)[C@H](O)[C@@H](NCc2cn(C3CSCCCSC3)nn2)[C@H](O)[C@H]1O | 35.9 µM | – | – | – | – | – | – |
| OCCCCCCCCCCn1cc(CN[C@H]2[C@H](O)[C@@H](O)[C@H](O)[C@@H](O)[C@@H]2O)nn1 | 2.19 µM | > 100 µM | 43 µM | Non-toxic | > 100 µM | > 100 µM | Ki [6]: 0.89 µM; Ratio [5]: 6.9; inhibition [7]: 28%; IC50 [8]: 1.3 µM; inhibition [9]: 28% |
| O[C@@H]1[C@@H](O)[C@H](O)[C@@H](NCc2cn(CCCc3nc4ccc(C(F)(F)F)cc4[nH]3)nn2)[C@H](O)[C@H]1O | 12.2 µM | – | – | – | – | – | – |
| OCCCCCCCn1cc(CN[C@H]2[C@H](O)[C@@H](O)[C@H](O)[C@@H](O)[C@@H]2O)nn1 | 5.8 µM | – | – | – | – | – | – |
| O[C@@H]1[C@@H](O)[C@H](O)[C@@H](NCc2cn(CCCCCOCc3ccccc3)nn2)[C@H](O)[C@H]1O | 10 µM | – | – | – | – | – | – |
| Cn1nnc2ccc(Cn3cc(CN[C@H]4[C@H](O)[C@@H](O)[C@H](O)[C@@H](O)[C@@H]4O)nn3)cc21 | 114 µM | – | – | – | – | – | – |
| O[C@@H]1[C@@H](O)[C@H](O)[C@@H](NCc2cn(CCCC3CCCCC3)nn2)[C@H](O)[C@H]1O | 4.32 µM | – | – | – | – | – | – |
| CC(C)(C)OCCCOCCCn1cc(CN[C@H]2[C@H](O)[C@@H](O)[C@H](O)[C@@H](O)[C@@H]2O)nn1 | 325 µM | – | – | – | – | – | – |
| CCCCCCCCCCCn1cc(CN[C@H]2[C@H](O)[C@@H](O)[C@H](O)[C@@H](O)[C@@H]2O)nn1 | 0.06 µM | > 100 µM | > 100 µM | Non-toxic | > 100 µM | > 100 µM | Ki [6]: 0.05 µM; Ratio [5]: 30.5; inhibition [7]: 29%; IC50 [8]: 0.1 µM; inhibition [9]: 97% |
| O[C@@H]1[C@@H](O)[C@H](O)[C@@H](NCc2cn(CCC(c3ccccc3)c3ccccc3)nn2)[C@H](O)[C@H]1O | 1.5 µM | > 100 µM | > 100 µM | Non-toxic | > 100 µM | > 100 µM | Activity [10]: inactive; Ki [6]: 0.77 µM; Ratio [5]: 0.5; inhibition [7]: 18%; IC50 [8]: 1.8 µM; inhibition [9]: 73% |
| CSCCCn1cc(CN[C@H]2[C@H](O)[C@@H](O)[C@H](O)[C@@H](O)[C@@H]2O)nn1 | 44.5 µM | – | – | – | – | – | – |
| O[C@@H]1[C@@H](O)[C@H](O)[C@@H](NCc2cn(CC34CC5CC(CC(C5)C3)C4)nn2)[C@H](O)[C@H]1O | 2.2 µM | > 100 µM | > 100 µM | Non-toxic | > 100 µM | > 100 µM | Activity [10]: inactive; Ki [6]: 1.05 µM; Ratio [5]: 0.7; inhibition [7]: 32%; IC50 [8]: 1.9 µM; inhibition [9]: 63% |
